# Results gathered from unrelated publications.
# Lines come from different studies, so protocols differ.
# Target: Proto-oncogene tyrosine-protein kinase Src (SRC, Homo sapiens, UniProt P12931)
SMILES,read-out,method,tested at,remaining binding [%]
COc1cc(-c2cn(C3CCc4ccccc4N(CC(F)(F)F)C3=O)nn2)ccc1-n1ccc(C)n1 (stereo not shown),cell-free assay,competition with immobilised ligand,1 µM,100
C[C@H]1CCN(c2nccc(-c3cnn4ncccc34)n2)C1,binding,,1 µM,100
c1cncc(-c2cccc(Nc3nccc(NC4CCCCC4)n3)c2)c1,binding,competition with immobilised ligand,10 µM,2.2
N#Cc1ccccc1CSc1nnc2c(n1)[nH]c1ccccc12,binding,competition with immobilised ligand,10 µM,100
CCN1CCN(Cc2ccc(C(=O)Nc3ccc(C)c(Oc4ccc5c(c4)CC(=O)N5)c3)cc2C(F)(F)F)CC1,binding,competition with immobilised ligand,1 µM,78
Cc1c[nH]c2nccc(Oc3c(F)cc(Nc4cc(Cl)nc(N)n4)cc3F)c12,cell-free assay,competition with immobilised ligand,0.1 µM,100
N[C@H]1CCN(c2nccc(-c3cnn4ncccc34)n2)C1,binding,,1 µM,88
O=C(NCCCN1CCOCC1)c1ccc(Nc2ncc(Cl)c(-c3ccc(Cl)s3)n2)cc1,binding,competition with immobilised ligand,1 µM,100
O=C(Nc1c[nH]nc1C(=O)NC1CCNCC1)c1cc(F)cc(F)c1,binding,competition with immobilised ligand,1 µM,100
CN(C)c1nccc(-c2cnn3ncccc23)n1,binding,,1 µM,100
COc1cnc(Nc2cccc(S(N)(=O)=O)c2)nc1N1CCN(c2ccccc2)CC1,binding,competition with immobilised ligand,1 µM,100
O=c1nc(-c2ccccn2)sc2ccccc12,cell-free assay,competition with immobilised ligand,1 µM,92
Cc1cnc(Nc2ccc(C(=O)N3CCC(N4CCCC4)CC3)cc2)nc1-c1cc2ccccc2s1,binding,competition with immobilised ligand,1 µM,16
CNC(=O)Nc1ccc2c(c1)[C@@]1(CC2)OC(=O)N(CC(=O)N(Cc2ccc(F)cc2)[C@@H](C)C(F)(F)F)C1=O,cell-free assay,competition with immobilised ligand,1 µM,90
CC(C)(C)c1ccc(-c2nc(CBr)nn2-c2cccc(O)c2)cc1,cell-free assay,competition with immobilised ligand,10 µM,79
F[C@@H]1CCN(c2nccc(-c3cnn4ncccc34)n2)C1,binding,,1 µM,100
O=C(Nc1cccnn1)N1CC(C/C=C/c2cncc(Oc3ccc(C(F)(F)F)cn3)n2)C1,cell-free assay,competition with immobilised ligand,1 µM,100
O=C(c1ccc(Nc2ncc(Cl)c(-c3ccc(Cl)s3)n2)cc1)N1CCC(N2CCCC2)CC1,binding,competition with immobilised ligand,1 µM,77
CN(C)c1ncnc(-c2ccc3nc(Nc4cc(CN5CCN(C(=O)CC(F)(F)F)CC5)ccn4)[nH]c3c2)c1Cl,cell-free assay,competition with immobilised ligand,1 µM,100
c1cnn2ncc(-c3ccnc(N4CCC45COC5)n3)c2c1,binding,,1 µM,100
COc1ncc2cc3ccccc3nc2c1C#N,cell-free assay,competition with immobilised ligand,5 µM,88
CC1CCCN1c1nccc(-c2cnn3ncccc23)n1 (stereo not shown),binding,,1 µM,100
Cc1cc(-n2nc(Cc3cc(F)cc(C(F)(F)F)c3)nc2C)ccc1C(N)=O,cell-free assay,competition with immobilised ligand,1 µM,95
CN(c1nccc(-c2cnn3ncccc23)n1)C1CC1,binding,,1 µM,100
C=CC(=O)N1CCC(C(=O)NCC(=O)N2CCN(c3nc(-c4cnc(N)nc4C(F)F)nc(N4CCOCC4)n3)CC2)CC1,binding,competition with immobilised ligand,1 µM,91
